From ChEMBL document CHEMBL1157730, “Diaryl piperidines as CB1 receptor antagonists” (Bioorg Med Chem Lett, 2010)

Assays:
[1] = target: Cannabinoid receptor 1 (Homo sapiens, UniProt P21554); experiment: Binding affinity to human CB1 receptor
[2] = target: T1, Cannabinoid receptor 2 (Homo sapiens, UniProt P34972); experiment: Binding affinity to human CB2 receptor
[3] = target: T1, Cannabinoid receptor 2; experiment: Binding affinity to human CB2 receptor at 1 uM
[4] = Drug level in DIO mouse plasma at 3 mg/kg, po after 24 hrs; assay type: ADME, organism-based; set-up: dose 3 mg/kg, route oral; conditions: read-out: Drug uptake
Procedure, shortened: (§1)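 Diet-induced obese mice dosed orally at 3 mg/kg, 1 h before dark onset; total drug concentrations in plasma (ng/mL) and brain (ng/g) measured at the 24-h time point.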

[5] = tested on: Mus musculus; experiment: Reduction of food intake in DIO mouse model at 3 mg/kg, po after 24 hrs relative to control; assay type: functional; set-up: scale not given: the % may be the effect or the level left
Procedure, shortened: (§2)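 Fed diet-induced obese mice; oral dosing 1 h before dark onset; food intake measured at 2, 4, 6 and 24 h and expressed as percent reduction versus vehicle-treated mice; significance threshold p<0.05.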

[6] = tested on: Mus musculus; experiment: Reduction of food intake in DIO mouse model at 3 mg/kg, po after 4 hrs relative to control; assay type: functional; set-up: scale not given: the % may be the effect or the level left; procedure, shortened: as §2
[7] = tested on: Mus musculus; experiment: Reduction of food intake in DIO mouse model at 3 mg/kg, po after 6 hrs relative to control; assay type: functional; set-up: scale not given: the % may be the effect or the level left; procedure, shortened: as §2
[8] = Drug level in DIO mouse brain at 3 mg/kg, po after 24 hrs; assay type: ADME, organism-based; set-up: dose 3 mg/kg, route oral; conditions: read-out: Drug uptake; procedure, shortened: as §1
[9] = tested on: Mus musculus; experiment: Reduction of food intake in DIO mouse model at 3 mg/kg, po after 2 hrs relative to control; assay type: functional; set-up: scale not given: the % may be the effect or the level left; procedure, shortened: as §2

T1 sequence (P34972 whole entry): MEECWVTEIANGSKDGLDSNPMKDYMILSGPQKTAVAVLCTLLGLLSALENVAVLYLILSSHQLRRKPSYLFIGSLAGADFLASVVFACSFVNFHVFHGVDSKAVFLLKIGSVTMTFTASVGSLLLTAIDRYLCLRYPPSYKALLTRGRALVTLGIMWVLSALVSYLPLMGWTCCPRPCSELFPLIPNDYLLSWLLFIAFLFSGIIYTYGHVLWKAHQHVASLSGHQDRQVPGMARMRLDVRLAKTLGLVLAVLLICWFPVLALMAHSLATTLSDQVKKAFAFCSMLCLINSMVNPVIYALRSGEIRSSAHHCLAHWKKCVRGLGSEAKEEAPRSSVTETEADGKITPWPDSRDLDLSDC
Chain of Cannabinoid receptor 1 (P21554 whole entry): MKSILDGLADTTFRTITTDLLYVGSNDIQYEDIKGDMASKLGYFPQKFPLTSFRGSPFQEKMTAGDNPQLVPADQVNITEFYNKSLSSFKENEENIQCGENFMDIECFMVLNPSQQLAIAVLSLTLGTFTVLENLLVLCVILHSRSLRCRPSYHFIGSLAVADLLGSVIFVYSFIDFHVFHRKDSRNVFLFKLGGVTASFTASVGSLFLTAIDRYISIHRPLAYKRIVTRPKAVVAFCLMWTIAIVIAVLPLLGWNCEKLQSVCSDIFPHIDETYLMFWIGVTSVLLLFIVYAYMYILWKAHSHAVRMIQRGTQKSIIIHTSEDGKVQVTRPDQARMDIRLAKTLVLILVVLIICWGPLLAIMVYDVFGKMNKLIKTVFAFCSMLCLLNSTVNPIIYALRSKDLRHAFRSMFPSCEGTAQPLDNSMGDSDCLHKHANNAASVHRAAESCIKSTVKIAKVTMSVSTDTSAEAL

Row | SMILES | Ki [1] | Ki [2] | also measured
1 | O=S(=O)(NC[C@@H]1CC[C@@H](c2ccc(Cl)cc2Cl)N(c2ccc(Cl)cc2)C1)C1CC1 | 158 nM | > 1850 nM | 
2 | O=S(=O)(NC[C@@H]1CC[C@@H](c2ccc(Cl)cc2Cl)N(c2ccc(Cl)cc2)C1)c1cccnc1 | 6 nM | > 1850 nM | 
3 | Fc1ccc(C[C@@H]2CC[C@H](c3ccc(Cl)cc3)N(c3ccc(Cl)cc3)C2)cc1F (relative stereo) | > 1640 nM | > 1850 nM | 
4 | NC[C@@H]1CC[C@@H](c2ccc(Cl)cc2Cl)N(c2ccc(Cl)cc2)C1 | 133 nM | > 1850 nM | 
5 | O=S(=O)(NCC[C@@H]1CC[C@@H](c2ccc(Cl)cc2Cl)N(c2ccc(Cl)cc2)C1)C1CC1 | 3.8 nM | > 2220 nM | 
6 | O=C(NC1CCC1)[C@@H]1CC[C@@H](c2ccc(Cl)cc2Cl)N(c2ccc(Cl)cc2)C1 | 33 nM | 1380 nM | 
7 | CC(C)CCNS(=O)(=O)[C@@H]1CC[C@@H](c2ccc(Cl)cc2Cl)N(c2ccc(Cl)cc2)C1 | 9.1 nM | 1380 nM | 
8 | O=C1[C@@H](Cc2ccc(F)c(F)c2)CC[C@H](c2ccc(Cl)cc2)N1c1ccc(Cl)cc1 (relative stereo) | 444 nM | 574 nM | 
9 | CCCS(=O)(=O)NC[C@@H]1CC[C@@H](c2ccc(Cl)cc2Cl)N(c2ccc(Cl)cc2)C1 | 48 nM |  | inhibition [3]: 25%
10 | CC(C)(C)CCN1CCN(C[C@@H]2CC[C@@H](c3ccc(Cl)cc3Cl)N(c3ccc(Cl)cc3)C2)CC1 | 57 nM | > 1500 nM | 
11 | O=C(NCc1ccc(Cl)cc1)[C@@H]1CC[C@@H](c2ccc(Cl)cc2Cl)N(c2ccc(Cl)cc2)C1 | 63 nM | > 1850 nM | 
12 | Fc1ccc(C[C@H]2CC[C@H](c3ccc(Cl)cc3Cl)N(c3ccc(Cl)cc3)C2)cc1F (relative stereo) | 15 nM | > 1850 nM | 
13 | Fc1ccc(C[C@H]2CC[C@H](c3ccc(Cl)cc3)N(c3ccc(Cl)cc3Cl)C2)cc1F (relative stereo) | 467 nM | > 1850 nM | 
14 | O=S(=O)(NC[C@@H]1CC[C@@H](c2ccc(Cl)cc2Cl)N(c2ccc(Cl)cc2)C1)c1cccc2ccccc12 | 2.3 nM |  | inhibition [3]: 5%
15 | NCC[C@@H]1CC[C@@H](c2ccc(Cl)cc2Cl)N(c2ccc(Cl)cc2)C1 | 61 nM | > 2220 nM | 
16 | Fc1ccc(C[C@H]2CC[C@H](c3ccc(Cl)cc3)N(c3ccc(Cl)cc3)C2)cc1F (relative stereo) | 72 nM | > 1770 nM | 
17 | O=C1[C@@H](Cc2ccc(F)c(F)c2)CC[C@H](c2ccc(Cl)cc2Cl)N1c1ccc(Cl)cc1 (relative stereo) | 109 nM | > 1680 nM | 
18 | O=S(=O)(NCC[C@@H]1CC[C@@H](c2ccc(Cl)cc2Cl)N(c2ccc(Cl)cc2)C1)c1cccnc1 | 5.8 nM | > 2220 nM | 

Row | SMILES | Ki [1] | Ki [2] | also measured
19 | Clc1ccc(N2C[C@H](CN3CCNCC3)CC[C@H]2c2ccc(Cl)cc2Cl)cc1 | 554 nM | > 2000 nM | 
20 | O=C(NC1CCCCC1)[C@@H]1CC[C@@H](c2ccc(Cl)cc2Cl)N(c2ccc(Cl)cc2)C1 | 18 nM | 368 nM | 
21 | O=S(=O)(C1CC1)N1CCN(C[C@@H]2CC[C@@H](c3ccc(Cl)cc3Cl)N(c3ccc(Cl)cc3)C2)CC1 | 44 nM | > 2220 nM | 
22 | N#Cc1ccc(C(=O)NC[C@@H]2CC[C@@H](c3ccc(Cl)cc3Cl)N(c3ccc(Cl)cc3)C2)cc1 | 5 nM | 1410 nM | concentration at 24 h [4]: 28 ng/mL; Activity [5]: 10%; Activity [6]: 22%; Activity [7]: 24%; concentration at 24 h [8]: 12 ng/g; Activity [9]: 22%
23 | CC(C)CNC(=O)[C@@H]1CC[C@@H](c2ccc(Cl)cc2Cl)N(c2ccc(Cl)cc2)C1 | 33 nM | 1580 nM | 
24 | N#Cc1ccc(S(=O)(=O)NCC[C@@H]2CC[C@@H](c3ccc(Cl)cc3Cl)N(c3ccc(Cl)cc3)C2)cc1 | 4.2 nM | > 2220 nM | 
25 | O=S(=O)(NCCC1CCC(c2ccc(Cl)cc2Cl)N(c2ccc(Cl)cc2)C1)C1CC1 (stereo in doubt; 14f) | 3.4 nM | > 2400 nM | concentration at 24 h [4]: 15 ng/mL; Activity [5]: 37%; Activity [6]: 37%; Activity [7]: 38%; concentration at 24 h [8]: 66 ng/g; Activity [9]: 39%
26 | N#Cc1ccc(C(=O)NCC[C@@H]2CC[C@@H](c3ccc(Cl)cc3Cl)N(c3ccc(Cl)cc3)C2)cc1 | 5.1 nM | > 2450 nM | 
27 | CC(C)(C)CC(=O)N1CCN(C[C@@H]2CC[C@@H](c3ccc(Cl)cc3Cl)N(c3ccc(Cl)cc3)C2)CC1 | 13 nM | > 2400 nM | concentration at 24 h [4]: 1 ng/mL; Activity [5]: 9%; Activity [6]: 0%; Activity [7]: 3%; Activity [9]: 0%
28 | CC(=O)N1CCN(C[C@@H]2CC[C@@H](c3ccc(Cl)cc3Cl)N(c3ccc(Cl)cc3)C2)CC1 | 451 nM | > 1850 nM | 
29 | O=C(NC[C@@H]1CC[C@@H](c2ccc(Cl)cc2Cl)N(c2ccc(Cl)cc2)C1)C1CC1 | 112 nM |  | inhibition [3]: 25%
30 | CC(=O)NCC[C@@H]1CC[C@@H](c2ccc(Cl)cc2Cl)N(c2ccc(Cl)cc2)C1 | 42 nM | > 2400 nM | 
31 | O=S(=O)(NCCC1CCC(c2ccc(Cl)cc2Cl)N(c2ccc(Cl)cc2)C1)C1CC1 (single isomer, unassigned; enantiomer 2) | 57 nM | > 2400 nM | 
32 | CC(C)(C)OC(=O)N1CCN(C[C@@H]2CC[C@@H](c3ccc(Cl)cc3Cl)N(c3ccc(Cl)cc3)C2)CC1 | 8 nM | > 1850 nM | 
33 | O=S(=O)(C[C@@H]1CC[C@@H](c2ccc(Cl)cc2Cl)N(c2ccc(Cl)cc2)C1)NC1CCCCC1 | 35 nM | 1250 nM | 
34 | O=C1[C@H](Cc2ccc(F)c(F)c2)CC[C@H](c2ccc(Cl)cc2)N1c1ccc(Cl)cc1 (relative stereo) | 714 nM | > 1780 nM | 
35 | CS(=O)(=O)N1CCN(C[C@@H]2CC[C@@H](c3ccc(Cl)cc3Cl)N(c3ccc(Cl)cc3)C2)CC1 | 690 nM | > 1850 nM | 
